# In PMC11203390 (Molecular Therapy. Nucleic Acids, 2024):
# Key:
# [1] = tested on: siRNA; assay: Electrophoretic mobility shift assay; assay type: binding; conditions: pH 7
# Procedure, shortened: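 Negative-control siRNA mixed with peptide at 1:20–1:100 siRNA:peptide molar ratios in RNase-free water, then incubated 1 h at 4, 25, 37 or 50 °C to encapsulate. For competition, DSS, 8 M urea stock or 20% NaCl stock was added before or after encapsulation. Complexes were run in dye-free glycerol loading buffer (5% final) on 4% agarose gels stained with ethidium bromide.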
# [2] = target: SARS-CoV-2 spike RBD (Severe acute respiratory syndrome coronavirus 2, UniProt P0DTC2)
# [3] = target: Integrin α2 (ITGA2) (Homo sapiens, UniProt P17301); assay: Direct ELISA on HE25-coated plates, ITGA2; assay type: binding; conditions: negative control receptor
# Integrin α2 (ITGA2), sequence (P17301 30-1132 limits assumed): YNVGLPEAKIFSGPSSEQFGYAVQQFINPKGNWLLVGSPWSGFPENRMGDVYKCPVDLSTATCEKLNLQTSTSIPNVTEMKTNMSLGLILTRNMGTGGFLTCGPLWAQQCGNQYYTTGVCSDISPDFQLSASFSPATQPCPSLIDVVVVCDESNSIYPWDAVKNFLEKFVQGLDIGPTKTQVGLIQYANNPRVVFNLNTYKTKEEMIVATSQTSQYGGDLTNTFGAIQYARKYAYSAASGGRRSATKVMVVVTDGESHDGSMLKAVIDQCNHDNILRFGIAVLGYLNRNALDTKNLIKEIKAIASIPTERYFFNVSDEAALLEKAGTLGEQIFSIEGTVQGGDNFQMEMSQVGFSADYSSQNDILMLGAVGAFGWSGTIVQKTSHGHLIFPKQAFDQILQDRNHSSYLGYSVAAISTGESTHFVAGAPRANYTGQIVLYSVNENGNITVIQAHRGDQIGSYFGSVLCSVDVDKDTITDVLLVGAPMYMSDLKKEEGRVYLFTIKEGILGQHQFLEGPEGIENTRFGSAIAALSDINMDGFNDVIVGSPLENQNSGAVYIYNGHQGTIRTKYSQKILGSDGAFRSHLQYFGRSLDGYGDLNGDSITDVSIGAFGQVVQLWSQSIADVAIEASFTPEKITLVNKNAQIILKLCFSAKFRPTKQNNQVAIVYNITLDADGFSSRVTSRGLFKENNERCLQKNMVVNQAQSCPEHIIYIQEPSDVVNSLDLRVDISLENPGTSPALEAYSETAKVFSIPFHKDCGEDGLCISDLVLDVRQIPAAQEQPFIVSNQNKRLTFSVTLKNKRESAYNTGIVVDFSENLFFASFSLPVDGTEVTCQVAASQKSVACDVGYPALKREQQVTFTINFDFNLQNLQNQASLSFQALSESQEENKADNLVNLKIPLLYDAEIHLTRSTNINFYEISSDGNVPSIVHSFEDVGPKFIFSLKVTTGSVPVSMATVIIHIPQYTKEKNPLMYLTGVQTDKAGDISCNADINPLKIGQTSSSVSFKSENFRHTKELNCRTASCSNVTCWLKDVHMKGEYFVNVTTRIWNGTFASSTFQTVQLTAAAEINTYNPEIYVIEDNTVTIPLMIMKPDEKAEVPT
substance,measurement,setting,value
stearyl-HEHHEHHEHEHGFLGRVRVLRGDKW-amide [HE25],effect of DSS on binding and preformed complex,"[1]; EMSA competition, 20 mg/mL DSS before or after encapsulation, 50°C, molar ratio 1:100",interfere with the binding and disassemble the preformed complex
same,effect of urea on binding and preformed complex,"[1]; EMSA competition, 1.6 M urea before or after encapsulation, 50°C, molar ratio 1:100",hindered initial binding but did not affect the ones formed
same,effect of NaCl on binding and disassembly,"[1]; EMSA competition, 4% NaCl before or after encapsulation, 50°C, molar ratio 1:100",no notable effect on either binding or disassembly
same,effect of urea on binding,"[1]; EMSA competition, urea, 4°C, molar ratio 1:100",not observed before encapsulation
same,encapsulation efficiency at 50°C,"[1]; EMSA, 50°C",significantly increases
same,binding of spike RBD to HE25-coated plates,[2],recognized
same,binding of ITGA2 to HE25,[3],did not efficiently bind
